Laboratory results from ChEMBL document CHEMBL4020842, “Discovery of N1-(4-((7-Cyclopentyl-6-(dimethylcarbamoyl)-7 H-pyrrolo[2,3- d]pyrimidin-2-yl)amino)phenyl)- N8-hydroxyoctanediamide as a Novel Inhibitor Targeting Cyclin-dependent Kinase 4/9 (CDK4/9) and Histone Deacetlyase1 (HDAC1) against Malignant Cancer” (J Med Chem, 2018).
pIC50: −log10 of the molar value. Calls of active or inactive are those of the source. The calls are words filed in the database; no cut-off is given here.

Assays:
[1] = molecular target: T1, Histone deacetylase 1 (Homo sapiens, UniProt Q13547); experiment: Inhibition of HDAC1 in human HepG2 cells assessed as increase in p53 phosphorylation at Ser15 residue at 1 to 5 uM after 48 hrs by Western blot method; assay type: cell-based
T1 sequence (Q13547 whole entry): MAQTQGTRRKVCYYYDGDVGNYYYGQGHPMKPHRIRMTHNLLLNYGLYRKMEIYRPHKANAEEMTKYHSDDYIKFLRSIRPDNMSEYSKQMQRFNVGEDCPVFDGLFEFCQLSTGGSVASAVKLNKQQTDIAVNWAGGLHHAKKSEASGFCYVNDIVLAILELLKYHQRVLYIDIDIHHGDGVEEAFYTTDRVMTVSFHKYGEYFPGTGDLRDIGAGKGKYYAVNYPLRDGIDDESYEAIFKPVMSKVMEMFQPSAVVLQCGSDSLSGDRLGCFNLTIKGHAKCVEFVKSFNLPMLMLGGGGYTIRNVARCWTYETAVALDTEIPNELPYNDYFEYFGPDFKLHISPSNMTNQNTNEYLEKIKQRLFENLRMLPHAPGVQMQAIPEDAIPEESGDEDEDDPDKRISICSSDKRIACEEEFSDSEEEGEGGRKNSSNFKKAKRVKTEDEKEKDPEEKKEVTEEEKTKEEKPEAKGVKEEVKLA

[2] = molecular target: Serine/threonine-protein kinase TAO2 (Homo sapiens, UniProt Q9UL54); experiment: Inhibition of recombinant human N-terminal His6-tagged TAO2 expressed in sf21 cells
Chain of Serine/threonine-protein kinase TAO2 (Q9UL54 whole entry): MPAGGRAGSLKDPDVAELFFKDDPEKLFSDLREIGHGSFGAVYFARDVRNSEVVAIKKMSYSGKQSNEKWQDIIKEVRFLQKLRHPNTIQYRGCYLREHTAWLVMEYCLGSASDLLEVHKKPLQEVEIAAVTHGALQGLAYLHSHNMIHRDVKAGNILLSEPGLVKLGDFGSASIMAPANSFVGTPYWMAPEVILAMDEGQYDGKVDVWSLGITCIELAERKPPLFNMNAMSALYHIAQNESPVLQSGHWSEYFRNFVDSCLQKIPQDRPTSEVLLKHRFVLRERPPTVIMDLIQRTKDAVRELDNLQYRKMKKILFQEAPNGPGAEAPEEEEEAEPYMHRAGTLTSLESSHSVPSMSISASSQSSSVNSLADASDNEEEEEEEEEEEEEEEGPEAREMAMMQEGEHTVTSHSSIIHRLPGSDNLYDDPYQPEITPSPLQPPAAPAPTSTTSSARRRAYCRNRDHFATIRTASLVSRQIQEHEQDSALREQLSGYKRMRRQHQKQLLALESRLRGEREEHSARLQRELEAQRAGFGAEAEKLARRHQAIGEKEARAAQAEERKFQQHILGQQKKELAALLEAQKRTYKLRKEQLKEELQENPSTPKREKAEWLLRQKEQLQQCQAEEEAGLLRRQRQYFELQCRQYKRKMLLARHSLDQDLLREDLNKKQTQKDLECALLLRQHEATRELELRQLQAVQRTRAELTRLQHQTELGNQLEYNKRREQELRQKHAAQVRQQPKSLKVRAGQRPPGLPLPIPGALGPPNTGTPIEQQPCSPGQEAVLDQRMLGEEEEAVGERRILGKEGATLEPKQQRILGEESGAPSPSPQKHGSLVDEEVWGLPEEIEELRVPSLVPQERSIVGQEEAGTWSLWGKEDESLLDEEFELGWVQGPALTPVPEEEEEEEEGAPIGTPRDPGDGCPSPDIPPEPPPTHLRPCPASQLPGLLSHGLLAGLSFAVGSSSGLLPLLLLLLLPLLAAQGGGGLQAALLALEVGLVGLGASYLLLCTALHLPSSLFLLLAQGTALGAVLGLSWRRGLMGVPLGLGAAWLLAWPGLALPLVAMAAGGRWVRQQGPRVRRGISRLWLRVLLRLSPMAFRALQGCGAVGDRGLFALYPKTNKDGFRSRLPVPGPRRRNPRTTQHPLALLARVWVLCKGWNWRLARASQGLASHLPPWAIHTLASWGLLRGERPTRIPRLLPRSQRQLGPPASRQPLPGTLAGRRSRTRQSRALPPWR

[3] = test system: Mus musculus; experiment: Downregulation of phosphorylated Rb level in tumor of Balb/c mouse implanted with mouse Fluc-labeled 4T1 cells at 90 to 130 mg/kg, po administered via gavage daily for 18 days by immunohistochemical analysis; assay type: functional, organism-based
How it was run: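 4T1 cells were labeled with firefly luciferase by lentiviral transduction and implanted orthotopically into the mammary fat pads of 6−8-week-old female BALB/c mice. Dosing by oral gavage began once tumors averaged 100 mm3, at 90 and 130 mg/kg. p-Rb in tumors was assessed by immunohistochemistry.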

[4] = test system: Hep 3B2; experiment: Induction of apoptosis in human Hep3B cells assessed as early apoptotic cells at 10 uM after 48 hrs by annexin V-FITC/propidium iodide staining based flow cytometry (reference value: 1.91%); assay type: functional
[5] = test system: 4T1; experiment: Antitumor activity against mouse Fluc-labeled 4T1 cells implanted in Balb/c mouse assessed as tumor growth inhibition at 130 mg/kg, ip administered daily for 18 days measured after 8 to 25 days by bioluminescence assay relative to control; assay type: functional; conditions: 4T1, ip, read-out: TGI
[6] = test system: HepG2; experiment: Induction of apoptosis in human HepG2 cells assessed as reduction in Bcl2 protein expression after 48 hrs by Western blot method; assay type: functional, cell-based
How it was run: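 Cells were treated with or without test agent, alongside a control, for 48h. They were then lysed and analysed by Western blot for Bcl-2 protein and cleaved caspase 3.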

[7] = test system: Hep 3B2; experiment: Downregulation of Cyclin-D1 protein expression in human Hep3B cells after 48 hrs by Western blot method; assay type: functional, cell-based
How it was run: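 Treated cells were lysed and CDK4 and cyclin D1 protein levels were assessed by Western blot.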

[8] = MRT (0 to infinity) in Sprague-Dawley rat at 20 mg/kg, ip administered as single dose by HPLC analysis; assay type: ADME, organism-based; conditions: in vivo
[9] = molecular target: Calcium/calmodulin-dependent protein kinase kinase 2 (Homo sapiens, UniProt Q96RR4); experiment: Inhibition of recombinant human full length C-terminal 6His-tagged CaMKK2 expressed in baculovirus infected sf21 cells
Chain of Calcium/calmodulin-dependent protein kinase kinase 2 (Q96RR4 whole entry): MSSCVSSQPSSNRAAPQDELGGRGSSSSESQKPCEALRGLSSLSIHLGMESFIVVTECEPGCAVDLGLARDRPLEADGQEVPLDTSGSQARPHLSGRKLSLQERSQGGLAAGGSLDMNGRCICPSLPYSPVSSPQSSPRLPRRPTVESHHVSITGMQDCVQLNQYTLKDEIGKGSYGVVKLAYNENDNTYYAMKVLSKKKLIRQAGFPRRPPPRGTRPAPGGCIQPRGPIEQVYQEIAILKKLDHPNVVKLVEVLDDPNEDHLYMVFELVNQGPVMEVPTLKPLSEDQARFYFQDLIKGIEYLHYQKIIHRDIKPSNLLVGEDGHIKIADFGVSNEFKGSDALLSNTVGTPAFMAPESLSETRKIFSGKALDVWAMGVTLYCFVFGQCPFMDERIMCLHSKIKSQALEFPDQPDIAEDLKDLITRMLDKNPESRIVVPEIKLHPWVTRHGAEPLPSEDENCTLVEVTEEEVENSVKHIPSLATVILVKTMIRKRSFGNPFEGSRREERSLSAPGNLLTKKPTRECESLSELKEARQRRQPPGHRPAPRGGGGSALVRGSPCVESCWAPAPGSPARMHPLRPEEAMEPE

[10] = test system: NCI-H460; experiment: Induction of apoptosis in human NCI-H460 cells assessed as late apoptotic cells at 5 uM after 48 hrs by annexin V-FITC/propidium iodide staining based flow cytometry (reference value: 1.29%); assay type: functional
[11] = Clearance in Sprague-Dawley rat at 20 mg/kg, iv administered as single dose by HPLC analysis; assay type: ADME, organism-based; conditions: in vivo
[12] = test system: T47D; experiment: Induction of apoptosis in human T47D cells assessed as late apoptotic cells at 1 uM after 48 hrs by annexin V-FITC/propidium iodide staining based flow cytometry (reference value: 6.16%); assay type: functional
[13] = test system: HepG2; experiment: Induction of apoptosis in human HepG2 cells assessed as necrotic cells at 10 uM after 48 hrs by annexin V-FITC/propidium iodide staining based flow cytometry (reference value: 2.32%); assay type: functional
[14] = Oral bioavailability in Sprague-Dawley rat at 20 mg/kg administered as single dose by HPLC analysis; assay type: ADME, organism-based; conditions: in vivo
[15] = Lipophilicity, log D of the compound at pH 7.4 by HPLC based shake flask method; assay type: physicochemical; conditions: buffer
[16] = molecular target: T1, Histone deacetylase 1; experiment: Inhibition of HDAC1 in human HepG2 cells assessed as increase in acetylated-histone H3 level at 1 to 5 uM after 48 hrs by Western blot method; assay type: cell-based
[17] = Clearance in Sprague-Dawley rat at 20 mg/kg, po administered as single dose by HPLC analysis; assay type: ADME, organism-based; conditions: in vivo
[18] = test system: NCI-H460; experiment: Cell cycle arrest in human NCI-H460 cells assessed as accumulation at G2 phase at 2.5 to 10 uM after 24 hrs by propidium iodide staining based flow cytometry; assay type: functional
How it was run: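 Cells were exposed for 24 h to a range of concentrations (625 nM, 2.5 and 10 µM), with DMSO vehicle as control. They were then stained with propidium iodide and analysed by flow cytometry to obtain the percentages of cells in G0/G1, S and G2 phases.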

[19] = test system: A549; experiment: Induction of apoptosis in human A549 cells assessed as early apoptotic cells at 5 uM after 48 hrs by annexin V-FITC/propidium iodide staining based flow cytometry (reference value: 0.41%); assay type: functional

CN(C)C(=O)c1cc2cnc(Nc3ccc(NC(=O)CCCCCCC(=O)NO)cc3)nc2n1C1CCCC1
inhibition [1]: Active
pIC50 [2]: 7.08
Activity [3]: Active
Activity [4]: 8.15%
inhibition in vivo at 130 mg/kg [5]: 84.8%
Activity [6]: Active
Activity [7]: Dose-dependent effect
MRT inf [8]: 13.8 h
pIC50 [9]: 7.28
Activity [10]: 5.38%
clearance [11]: 69 mL/min/kg
Activity [12]: 6.48%
Activity [13]: 5.75%
bioavailability [14]: 18.4%
logD [15]: 2.02
inhibition [16]: Active
CL/F [17]: 344 mL/min/kg
Activity [18]: Active
Activity [19]: 2.41%
